From ChEMBL document CHEMBL1139356, “New uracil dimers showing erythroid differentiation inducing activities” (J Med Chem, 2009)
Each block holds one compound with its values, some of them ahead of it. The source made the active and inactive calls. No cut-off for these calls is given here.

What was measured:
K562 [1] = experiment: Antiproliferative activity against human K562 cells after 4 days; assay type: functional, cell-based; conditions: K562, 96 h
K562 [2] = experiment: Inhibition of erythroid differentiation in human K562 cell assessed benzidine positive cells at 600 uM after 6 days by benzidine staining assay; assay type: functional; set-up: scale not given: the % may be the effect or the level left
Procedure, shortened: (§1)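 K562 cells seeded at 30 000 cells/mL and cultured with compound at the stated concentration for a 6-day induction period. Benzidine staining scores the percentage of hemoglobin-containing (benzidine-positive) cells. Values are average ± SD of three independent experiments.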

K562 [3] = experiment: Inhibition of erythroid differentiation in human K562 cell assessed benzidine positive cells at 300 uM after 6 days by benzidine staining assay; assay type: functional; set-up: scale not given: the % may be the effect or the level left; procedure, shortened: as §1
K562 [4] = experiment: Inhibition of erythroid differentiation in human K562 cell assessed benzidine positive cells at 2 mM after 6 days by benzidine staining assay; assay type: functional; set-up: scale not given: the % may be the effect or the level left; procedure, shortened: as §1
K562 [5] = experiment: Inhibition of erythroid differentiation in human K562 cell assessed benzidine positive cells at 400 uM after 6 days by benzidine staining assay; assay type: functional
Procedure, shortened: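 K562 cells cultured with 400 µM compound for 6 days. The proportion of hemoglobin-containing cells was scored by benzidine staining. Values are average ± SD of four independent experiments.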

K562 [6] = experiment: Inhibition of erythroid differentiation in human K562 cell assessed benzidine positive cells at 100 uM after 6 days by benzidine staining assay; assay type: functional; set-up: scale not given: the % may be the effect or the level left; procedure, shortened: as §1
K562 [7] = experiment: Inhibition of erythroid differentiation in human K562 cell assessed benzidine positive cells at 200 uM after 6 days by benzidine staining assay; assay type: functional; procedure, shortened: as §1
K562 [8] = experiment: Inhibition of erythroid differentiation in human K562 cell assessed benzidine positive cells at 800 uM after 6 days by benzidine staining assay; assay type: functional; set-up: scale not given: the % may be the effect or the level left; procedure, shortened: as §1
K562 [9] = experiment: Inhibition of erythroid differentiation in human K562 cell assessed benzidine positive cells at 1 mM after 6 days by benzidine staining assay; assay type: functional; set-up: scale not given: the % may be the effect or the level left; procedure, shortened: as §1
K562 [10] = experiment: Antiproliferative activity against human K562 cells after 4 days; conditions: K562, 96 h
[11] = Antiproliferative activity against human IB3-1 cells after 4 days; assay type: functional, cell-based; conditions: IB3-1, 96 h
MDA-MB-231 = experiment: Antiproliferative activity against human MDA-MB-231 cells after 4 days; assay type: functional, cell-based; conditions: MDA-MB-231, 96 h
RD = experiment: Antiproliferative activity against human RD cells after 4 days; assay type: functional, cell-based; conditions: 96 h
MCF7 = experiment: Antiproliferative activity against human MCF7 cells after 4 days; assay type: functional, cell-based; conditions: MCF7, 96 h
K562 [12] = experiment: Inhibition of erythroid differentiation in human K562 cell assessed benzidine positive cells at 500 nM after 6 days by benzidine staining assay; assay type: functional; set-up: scale not given: the % may be the effect or the level left; conditions: in the assay text read “at 100 nM” for “at 500 nM”; procedure, shortened: as §1

Compound: CCCCCCCCn1cc(C(=O)NCCCCCCNC(=O)c2cn(CCCCCCCC)c(=O)[nH]c2=O)c(=O)[nH]c1=O
IC50 (K562 [1]): 600 µM
Activity (K562 [2]): 40%

Compound: CCCC(=O)O [BUTYRIC ACID]
Activity (K562 [4]): 32.5%

Compound: CCOC(=O)Cn1cc(C(=O)NCCOCCNC(=O)c2cn(CC(=O)OCC)c(=O)[nH]c2=O)c(=O)[nH]c1=O
Activity (K562 [8]): 1%
IC50 (K562 [1]): > 800 µM

Compound: CO[C@H]1C[C@@H]2CC[C@@H](C)[C@@](O)(O2)C(=O)C(=O)N2CCCC[C@H]2C(=O)O[C@H]([C@H](C)C[C@@H]2CC[C@@H](O)[C@H](OC)C2)CC(=O)[C@H](C)/C=C(\C)[C@@H](O)[C@@H](OC)C(=O)[C@H](C)C[C@H](C)/C=C/C=C/C=C/1C [SIROLIMUS]
Activity (K562 [9]): 75.5%

Compound: COC(=O)c1c[nH]c(=O)[nH]c1=O [ISOOROTIC ACID METHYL ESTER]
Activity (K562 [8]): 5%
IC50 (K562 [1]): > 800 µM

Compound: CO[C@H](C(=O)[C@@H](O)[C@@H](C)O)[C@@H]1Cc2cc3cc(O[C@H]4C[C@@H](O[C@@H]5C[C@@H](O)[C@H](O)[C@@H](C)O5)[C@H](O)[C@@H](C)O4)c(C)c(O)c3c(O)c2C(=O)[C@H]1O[C@H]1C[C@@H](O[C@@H]2C[C@@H](O)[C@@H](O[C@@H]3C[C@](C)(O)[C@H](O)[C@@H](C)O3)[C@@H](C)O2)[C@H](O)[C@@H](C)O1 [PLICAMYCIN]
Activity (K562 [12]): 86.8%

Compound: CCCCNC(=O)c1cn(C)c(=O)[nH]c1=O
Activity (K562 [8]): 5%
IC50 (K562 [1]): 536 µM

Further lines, with some results ahead:

IC50 (K562 [1]): 420 µM
Compound: CCCCCCCCn1cc(C(=O)NCCCCCCCCNC(=O)c2cn(CCCCCCCC)c(=O)[nH]c2=O)c(=O)[nH]c1=O
Activity (K562 [2]): 45%

IC50 (K562 [1]): 247 µM
Compound: CCCCCCCCn1cc(C(=O)O)c(=O)[nH]c1=O
Activity (K562 [3]): 30%

IC50 (K562 [1]): 75 µM
Compound: CCCCCCCCn1cc(C(=O)NCc2ccccc2)c(=O)[nH]c1=O
Activity (K562 [5]): inactive
Activity (K562 [6]): 5%
Activity (K562 [2]): inactive
Activity (K562 [7]): inactive

IC50 (K562 [1]): 220 µM
Compound: CCCCCCCCn1cc(C(=O)NCCCCCCCNC(=O)c2cn(CCCCCCCC)c(=O)[nH]c2=O)c(=O)[nH]c1=O
Activity (K562 [2]): 50%

IC50 (K562 [1]): 247 µM
Compound: CCCCCCCCn1cc(C(=O)NCc2cccc(CNC(=O)c3cn(CCCCCCCC)c(=O)[nH]c3=O)c2)c(=O)[nH]c1=O
Activity (K562 [7]): 40%

IC50 (K562 [10]): 517 µM
IC50 (MDA-MB-231): 171 µM
IC50 (K562 [1]): 517 µM
IC50 (MCF7): 197 µM
Compound: CCCCCCCCn1cc(C(=O)NCc2ccc3ccc(CNC(=O)c4cn(CCCCCCCC)c(=O)[nH]c4=O)cc3c2)c(=O)[nH]c1=O
IC50 [11]: 505 µM
Activity (K562 [5]): 52%
IC50 (RD): 76.6 µM
Activity (K562 [2]): 78%
